{"source": "ChEMBL document CHEMBL1130209", "about": "“A novel series of 2,5-substituted tryptamine derivatives as vascular 5HT1B/1D receptor antagonists” (J Med Chem, 1997)", "target": "T1, Adrenergic receptor alpha-1 (Rattus norvegicus, UniProt P15823+P23944+P43140)", "T1 sequence (P15823 whole entry)": "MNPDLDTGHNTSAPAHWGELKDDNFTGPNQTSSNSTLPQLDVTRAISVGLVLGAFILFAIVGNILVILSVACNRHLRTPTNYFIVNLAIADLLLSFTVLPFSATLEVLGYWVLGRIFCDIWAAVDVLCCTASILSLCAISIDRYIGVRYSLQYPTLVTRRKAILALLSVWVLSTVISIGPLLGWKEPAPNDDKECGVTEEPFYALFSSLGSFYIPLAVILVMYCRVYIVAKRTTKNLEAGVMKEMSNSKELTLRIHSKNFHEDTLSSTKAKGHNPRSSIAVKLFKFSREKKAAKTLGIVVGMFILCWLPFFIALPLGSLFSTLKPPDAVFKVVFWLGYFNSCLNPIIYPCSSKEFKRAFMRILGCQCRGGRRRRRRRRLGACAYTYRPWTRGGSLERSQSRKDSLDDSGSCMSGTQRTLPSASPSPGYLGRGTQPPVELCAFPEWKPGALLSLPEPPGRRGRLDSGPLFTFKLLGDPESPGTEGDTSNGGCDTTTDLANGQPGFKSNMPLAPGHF", "T1 sequence (P23944 whole entry)": "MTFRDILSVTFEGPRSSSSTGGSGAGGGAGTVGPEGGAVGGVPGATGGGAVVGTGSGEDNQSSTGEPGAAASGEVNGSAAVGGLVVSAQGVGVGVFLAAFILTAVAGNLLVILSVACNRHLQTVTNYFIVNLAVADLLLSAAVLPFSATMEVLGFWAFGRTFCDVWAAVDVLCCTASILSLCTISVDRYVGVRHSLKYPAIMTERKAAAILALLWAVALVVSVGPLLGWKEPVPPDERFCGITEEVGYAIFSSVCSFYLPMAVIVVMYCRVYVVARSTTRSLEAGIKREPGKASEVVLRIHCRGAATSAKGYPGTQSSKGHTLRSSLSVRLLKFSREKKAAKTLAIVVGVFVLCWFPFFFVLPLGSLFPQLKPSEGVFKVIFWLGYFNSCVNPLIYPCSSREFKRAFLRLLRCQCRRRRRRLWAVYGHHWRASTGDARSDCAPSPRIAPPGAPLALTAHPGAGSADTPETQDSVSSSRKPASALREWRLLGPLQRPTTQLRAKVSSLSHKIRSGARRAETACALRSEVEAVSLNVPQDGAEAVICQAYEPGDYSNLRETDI", "T1 sequence (P43140 whole entry)": "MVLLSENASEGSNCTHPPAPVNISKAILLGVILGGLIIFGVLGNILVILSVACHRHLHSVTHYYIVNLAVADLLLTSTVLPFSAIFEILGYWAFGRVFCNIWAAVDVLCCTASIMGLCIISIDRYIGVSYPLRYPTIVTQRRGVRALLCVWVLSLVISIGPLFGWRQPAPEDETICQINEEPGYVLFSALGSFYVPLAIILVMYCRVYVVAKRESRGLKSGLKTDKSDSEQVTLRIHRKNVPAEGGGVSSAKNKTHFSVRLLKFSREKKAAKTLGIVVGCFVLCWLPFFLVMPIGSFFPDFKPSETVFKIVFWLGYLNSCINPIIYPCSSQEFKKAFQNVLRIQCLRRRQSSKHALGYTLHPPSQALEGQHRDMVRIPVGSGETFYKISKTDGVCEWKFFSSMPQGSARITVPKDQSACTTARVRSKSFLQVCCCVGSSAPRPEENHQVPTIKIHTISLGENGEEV", "test": "Affinity pKi for Alpha-1 adrenergic receptor was measured in rat cortex homogenates", "type": "tissue-based", "procedure,_shortened": "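Competition binding with rat cortex homogenate: radioligand near its KD plus a wide range of test drug concentrations in duplicate, 30 min at 27 °C. Buffer 50 mM TRIS-HCl, 5 mM CaCl₂, 0.1% (w/v) ascorbate, 10 mM pargyline. Nonspecific binding defined with excess cold 5HT. Rapid filtration with ice-cold buffer wash, liquid scintillation count. pKi is the mean of at least three estimates.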", "data": [{"molecule": "CCOC(=O)c1[nH]c2ccc(CCN3C(=O)CNC3=O)cc2c1CCN(C)C", "values": [{"measurement": "Log Ki", "result": -4.95}]}]}
